High-throughput results from PubChem BioAssay.
TMEM16A act: mouse TMEM16A channel activation, primary screen; B-score at 10 µM; HEK293 TMEM16A/YFP-H148Q/I152L, iodide quench fluorescence; stronger effect = lower value; Q8BHY3; AID 623877; 0.3% of 340,000 active;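 active = fluorescence-ratio B-score plate-corrected deviation score at least 3 library SD below zero, with starting fluorescence score within 5 deviations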;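 note: channel opened by trigger with iodide after compound preincubation; score built on the fluorescence ratio of max minus min over baseline; more negative score means more quench and so TMEM16A activation or potentiation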
CHT inh: inhibitors of human choline transporter CHT. B-score at 10 µM. Q9GZV3. 0.86% of 310,000 active. CHT-expressing cells, membrane potential dye, choline response; stronger effect = lower value;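 active = B-score over 3 SD under the library average, and starting fluorescence ratio not unusually high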;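 note: choline stimulus applied at its EC90 after an EC20 pre-addition; B-score computed on integrated fluorescence ratio after choline addition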
Target sequence (Q9GZV3 whole entry, looked up): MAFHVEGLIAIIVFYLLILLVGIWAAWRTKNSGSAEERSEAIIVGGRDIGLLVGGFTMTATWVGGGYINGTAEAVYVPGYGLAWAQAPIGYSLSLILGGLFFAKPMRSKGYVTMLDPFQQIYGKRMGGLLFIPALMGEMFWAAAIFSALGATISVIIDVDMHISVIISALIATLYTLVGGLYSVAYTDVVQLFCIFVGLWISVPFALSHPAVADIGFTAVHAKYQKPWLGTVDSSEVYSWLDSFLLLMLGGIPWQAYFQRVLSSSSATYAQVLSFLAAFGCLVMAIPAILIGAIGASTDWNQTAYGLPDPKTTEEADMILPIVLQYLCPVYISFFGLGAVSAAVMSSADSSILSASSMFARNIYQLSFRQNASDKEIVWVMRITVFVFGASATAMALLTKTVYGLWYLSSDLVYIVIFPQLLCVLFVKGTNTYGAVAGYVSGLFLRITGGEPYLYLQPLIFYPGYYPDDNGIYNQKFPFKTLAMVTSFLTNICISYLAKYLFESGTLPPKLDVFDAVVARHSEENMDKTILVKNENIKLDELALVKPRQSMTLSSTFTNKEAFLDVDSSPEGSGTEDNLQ
IMP-1 inhibitor: inhibitors of Pseudomonas aeruginosa IMP-1 metallo-beta-lactamase; purified IMP-1, nitrocefin hydrolysis, epi-absorbance fluorescence; inhibition, % at 5.6 µM; AID 1556; 0.45% of 290,000 active;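 active = inhibition above the mean plus 3 SD of all compounds in the same screening run, cut at about 4.5% in these data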
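System: purified recombinant IMP-1 beta-lactamase. Medium: Zinc- and detergent-supplemented HEPES buffer, pH 7.1. Compound: one 5.6 µM dose […]. Schedule: 15 min preincubation plus 25 min reaction at 25 °C. Technique: Epi-absorbance fluorescence, 480 nm excitation, 530 nm emission.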
VIM-2 inhibitor: blocks Pseudomonas aeruginosa VIM-2 metallo-beta-lactamase | inhibition, % at 5.6 µM | 0.89% of 290,000 active | purified VIM-2, nitrocefin hydrolysis, epi-absorbance fluorescence;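 active = inhibition above the mean of all tested compounds plus 3 SD, cutoff set per screening run, cut at about 7.5% in these data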;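 note: red hydrolysis product quenches plate fluorescence so inhibitors raise well fluorescence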
ANO1 block: inhibitors of mouse TMEM16A calcium-activated chloride channel | normalized B-score (activity score, 25-100; higher = stronger inhibition) at 10 µM | 1.2% of 310,000 active | HEK293 TMEM16A/YFP iodide influx fluorescence, ionomycin | AID 588511;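 active = ratio plate-corrected score three or more library SD toward inhibition, starting fluorescence score within five deviations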;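 note: score derived from kinetic fluorescence span divided by baseline fluorescence per well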
CHT PAM: allosteric activators of human choline transporter CHT | CHT-expressing cells, membrane potential dye, choline EC20; stronger effect = higher value; LV-AA mutant CHT in HEK293 cells | B-score at 10 µM | AID 488977 | 0.49% of 310,000 active | Q9GZV3;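 active = initial fluorescence not abnormally high and integrated response B-score, plate-corrected, over 3 SD above library mean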
CHT block conf: human CHT inhibition, confirmatory screen. shares compounds with CHT inh. CHT-expressing cells, choline membrane potential dye; LV-to-AA substituted CHT, HEK293 cells. CHT activity remaining % of control (stronger effect = lower value), % at 10 µM. 70% of 2,400 active. AID 493221;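 active = choline transporter activity left, mean of duplicates at 10 µM, below buffer-only control mean minus 3 SD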;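 note: depolarization triggered by choline at its EC90 following an EC20 pre-addition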
HEK293 MPD ctr: CHT inhibitor counter-screen hit in parental HEK293 cells | shares compounds with CHT inh | membrane potential dye, choline response; active = decrease or increase beyond buffer ±3SD | membrane potential ratio readout (active if shifted either direction beyond buffer ±3SD; no single direction) at 10 µM | 4% of 2,400 active | AID 493222;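 note: parental cells lack the transporter so any hit is non-specific; ratio is peak minus trough fluorescence over baseline after EC90 choline challenge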
TMEM16A reconf: reconfirmed blocker of mouse TMEM16A calcium-activated chloride channel | inhibition, % at 10 µM | HEK293 TMEM16A/YFP-H148Q, iodide quench fluorescence; ionomycin added to raise cell calcium | shares compounds with ANO1 block | 39% of 2,300 active;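 active = mean duplicate percent inhibition, scaled so buffer wells are 0 and the reference blocker 100, over three buffer SD above buffer mean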
TMEM16A Ca cntr: alters calcium mobilization in TMEM16A HEK293 cells, counter-screen | shares compounds with ANO1 block | TMEM16A/YFP HEK293, Fluo4 calcium mobilization | calcium response (% of ionomycin), % at 10 µM | 2% of 2,300 active;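 active = duplicate-averaged calcium signal over 20% of the ionomycin maximum, relative to buffer baseline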;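 note: each well's signal is peak minus trough fluorescence divided by its pre-addition baseline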
Parental YFP cnt: acts in parental YFP-HEK293 cells lacking TMEM16A, counter-screen. 2,300 tested, under 10 active. YFP ratio F(max-min)/F0 at 10 µM. iodide YFP quench, ionomycin. shares compounds with ANO1 block. AID 652233;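 active = yellow fluorescent protein signal ratio exceeding the buffer control mean by over 5 SD of those controls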;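 note: ratio is mean of duplicate wells from kinetic YFP trace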
ClC-1 inh: rat ClC-1 inhibition, TMEM16A specificity screen. shares compounds with ANO1 block. CHO ClC-1-YFP, iodide influx fluorescence quench; iodide control reads 0, buffer control 100. ratio percent, % at 10 µM. 2,300 tested, under 10 active. AID 652236;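 active = duplicate-mean ratio percent above the mean of iodide-only control wells, which defines zero, plus 5 of their SD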;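 note: higher percent means stronger block of ClC-1 iodide influx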
Numbers stand for hits; – = inactive; · = not tested or not shown. Only some compounds are listed: those with a hit (about 3.4% of all), similar ones and a draw of the others.

SMILES	TMEM16A act	CHT inh	IMP-1 inhibitor	VIM-2 inhibitor	ANO1 block	CHT PAM	CHT block conf	HEK293 MPD ctr	TMEM16A reconf	TMEM16A Ca cntr	Parental YFP cnt	ClC-1 inh
Cc1nn(-c2ccccc2)nc1C(=O)Nc1nnc(C(F)(F)F)s1	–	-12	–	–	100	–	43%	–	28%	–	–	–
COc1ccc(NS(=O)(=O)c2cc(NC(=O)C(CC(C)C)NC(N)=O)ccc2N2CCOCC2)cc1 (configuration not stated)	–	·	·	·	·	·	·	·	·	·	·	·
CC(=O)Nc1ccc(NC(=O)CSc2nnc3c4ccccc4n(C)c3n2)cc1	–	–	–	–	–	–	·	·	·	·	·	·
O=C(C#Cc1ccccc1)Nc1cccc(F)c1	–	–	–	–	–	–	·	·	·	·	·	·
COc1ccc2[nH]c3c(N4CC(C)OC(C)C4)ncnc3c2c1 (configuration not stated)	·	–	–	–	–	–	·	·	·	·	·	·
CC(=O)n1cc(N(C(=O)CCl)c2ccc([N+](=O)[O-])cc2)c2ccccc21	–	–	–	–	–	–	·	·	·	·	·	·
CC(C)c1ccc(S(=O)(=O)/N=C2\C=C(NS(=O)(=O)c3ccccc3)C(=O)c3ccccc32)cc1	–	-10	–	–	100	–	39%	–	91%	–	–	–
CC(C)Cc1csc(NC(=O)c2ccc(Br)cc2)c1C(=O)O	–	-10	–	–	100	–	61%	–	–	–	–	–
CCC(Oc1ccccc1)C(=O)Nc1nnc(C(F)(F)F)s1 (configuration not stated)	–	-5.1	–	–	100	–	–	–	20%	–	–	–
O=C(CCc1ccccc1)NNC(=S)NC(=O)c1ccc(Cl)cc1	·	-5.7	–	–	100	–	70%	–	25%	65%	–	–
CCOC(=O)C1(C(=O)OCC)NC(=O)CC1CC(C)C (configuration not stated)	–	·	·	·	·	·	·	·	·	·	·	·
COc1ccc(CCNc2nc(-c3ccc(O)cc3)cs2)cc1OC	–	-5	–	–	100	–	–	–	30%	–	–	–
O=C(Nc1nc(-c2ccccc2)cs1)c1ccc(=O)[nH]c1	–	-6	–	–	25	–	70%	–	26%	–	–	–
CC(=O)Nc1ccc(NC(=O)CSc2nnc(-c3ccc4c(c3)OCO4)o2)cc1	–	·	·	·	·	·	·	·	·	·	·	·
Cc1cccc(CC(Cc2nc3ccccc3[nH]2)c2nc3ccccc3[nH]2)c1 (configuration not stated)	–	-9	–	–	100	–	59%	–	39%	–	–	–
CCN(CC)C(=O)CSc1nc(N)c(C#N)c(-c2cccs2)c1C#N	–	–	–	–	–	–	·	·	·	·	·	·
O=C(CSc1ccc2ccccc2c1)Nc1ccncc1	–	-6	–	–	100	–	52%	–	18%	–	–	–
COc1cc(CN2CCNC(=O)C2CC(=O)NC2CCCC2)cc(OC)c1 (configuration not stated)	–	–	–	–	–	–	·	·	·	·	·	·
CCCOc1ccc(S(=O)(=O)Nc2ccccn2)c2ccccc12	–	–	–	–	–	–	·	·	·	·	·	·
COc1ccc(CCNC(=O)CCC(=O)n2ncc3ccc(Cl)cc32)cc1OC	–	–	–	–	–	–	·	·	·	·	·	·
N#C/C(=N\Nc1cccc(Cl)c1)C(=O)c1ccccc1	–	-5.2	–	–	100	–	66%	–	26%	–	–	–
O=C(CCc1ccccc1)c1c(O)cc(O)cc1O	–	-7.9	·	·	100	–	40%	–	47%	–	–	–
COc1cccc(CC(=O)OCC(=O)Nc2c(C)nn(-c3ccccc3)c2C)c1	–	·	·	·	·	·	·	·	·	·	·	·
Oc1c(Br)cc(Br)cc1C=Nc1cccc2ncccc12	–	-8.2	·	·	–	–	53%	–	18%	–	–	–
COc1cc2c(cc1OC)C(c1ccc([N+](=O)[O-])cc1)N(C(C)=O)CC2 (configuration not stated)	–	–	–	–	–	–	·	·	·	·	·	·
SMILES	TMEM16A act	CHT inh	IMP-1 inhibitor	VIM-2 inhibitor	ANO1 block	CHT PAM	CHT block conf	HEK293 MPD ctr	TMEM16A reconf	TMEM16A Ca cntr	Parental YFP cnt	ClC-1 inh
Cc1ccc(C)c(-n2ccnc2SCC(=O)Nc2cccc(S(=O)(=O)NC3=NCCC3)c2)c1	–	·	·	·	·	·	·	·	·	·	·	·
CCCCOc1cccc(C2/C(=C(\O)c3ccc4c(c3)OCCO4)C(=O)C(=O)N2CCN2CCOCC2)c1 (configuration not stated)	–	–	–	–	–	–	·	·	·	·	·	·
Cc1ccc(S(=O)(=O)Oc2ccccc2/C=C2/SC(=O)NC2=O)cc1	–	-6	–	–	25	–	57%	–	–	–	–	–
CCOc1cc(/C=C2\N=C(SC)SC2=O)cc([N+](=O)[O-])c1OC(C)=O	–	-5.2	–	–	100	–	65%	–	–	–	–	–
CCS(=O)(=O)c1ncc(Cl)c(C(=O)Nc2ccc(S(=O)(=O)N(C)c3ccccc3)cc2)n1	–	–	–	–	–	–	·	·	·	·	·	·
O=C(Nc1nc(-c2ccccc2)cs1)c1ccccc1NS(=O)(=O)c1ccc(F)cc1	–	-8	–	–	100	–	42%	–	78%	–	–	–
COc1ccc(NC(=S)NCc2ccc(S(N)(=O)=O)cc2)cc1OC	–	–	–	–	–	–	·	·	·	·	·	·
COc1ccc(C)cc1NC(=O)c1ccccc1NS(=O)(=O)c1ccc(Cl)s1	–	-7.5	–	–	100	–	15%	–	48%	–	–	–
CCC(=O)N1c2ccccc2NC2=C(C(=O)CC(C)(C)C2)C1c1ccc(O)c(OC)c1 (configuration not stated)	–	–	–	–	–	–	·	·	·	·	·	·
CN(Cc1cccs1)c1ncnc2sccc12	–	-7.4	–	–	25	–	50%	–	–	–	–	–
COC(=O)CCCCCN1C(=O)NC(C2CC2)C(C(=O)OCc2ccccc2)=C1C (configuration not stated)	–	-5.4	·	·	25	–	65%	–	–	–	–	–
CCN1CCN(c2nc(-c3ccccc3)c3ccccc3n2)CC1	–	–	–	–	–	–	·	·	·	·	·	·
